Results collected from several papers.
Compare with care: the assays were run in different laboratories.
CNR2: Cannabinoid receptor 2 (CNR2, Homo sapiens, UniProt P34972)
HRH3: Histamine H3 receptor (HRH3, Homo sapiens, UniProt Q9Y5N1)
CHRNA7: Neuronal acetylcholine receptor subunit alpha-7 (CHRNA7, Homo sapiens, UniProt P36544)
Ntsr1: Neurotensin receptor type 1 (Ntsr1, Rattus norvegicus, UniProt P20789)

SMILES | target | effect on | action | technique | notes | measurement | value
C=C1CC[C@H]2O[C@]2(C)CC[C@@H]2[C@@H]1CC2(C)C | CNR2 | ligand displacement |  | radioligand | cell membranes | Ki | > 10000 nM
CCC(CC)(NC(=O)c1ccc(N2CC(OC)C2)c(OC[C@H]2C[C@@H]2CO)n1)C(=O)NCCOCCOCCNC(=O)c1ccc2c(c1)C1(OC2=O)c2ccc(N(C)C)cc2[Si](C)(C)c2cc(N(C)C)ccc21 | CNR2 | ligand displacement |  | radioligand | cell membranes | Ki | 1620 nM
COC(=O)c1cc(N(C)C(=O)c2ccn3ncc(-c4ccc(C(=O)O)cc4)c3c2)ccc1Cl | HRH3 | cell-free assay |  |  |  | IC50 | > 30 µM
CC[C@H](C)[C@H](NC(C)=O)C(=O)N[C@@H](CCC(=O)O)C(=O)N[C@H](C(=O)N[C@H](C=O)CC(=O)O)[C@@H](C)O | Caspase-2 (Homo sapiens, UniProt P42575) | enzyme activity | inhibitor |  |  | IC50 | 0.0733 µM
COc1ccc2c3c([nH]c2c1)CCN(C)CC3 | CHRNA7 | ion current | antagonist | two-electrode voltage clamp | oocytes | IC50 | 10.3 µM
CC(C)(C)OC(=O)N1CCN(C(=O)n2cc(-c3ccc(OC(F)(F)F)cc3)nn2)C(Cc2ccccc2)C1 (stereo not drawn) | Monoacylglycerol lipase ABHD6 (Abhd6, Mus musculus, UniProt Q8R2Y0) | enzyme activity | inhibitor |  |  | IC50 | 0.0081 µM
CCC(CC)(NC(=O)c1ccc(C2CC2)c(Cc2ccc(F)cc2)n1)C(=O)NCCOCCOCCNC(=O)c1ccc2c(c1)C(=O)OC21c2ccc(N)c(S(=O)(=O)O)c2Oc2c1ccc(N)c2S(=O)(=O)O | CNR2 | ligand displacement |  | radioligand | cell membranes | Ki | 141 nM
COc1ccc2[nH]c3c(c2c1)CCN(C)CC3 | CHRNA7 | ion current | antagonist | two-electrode voltage clamp | oocytes | IC50 | 11.2 µM
CC(C)C[C@@H]1NC(=O)[C@H](C(C)(C)C)NC(=O)[C@H](Cc2ccc(O)cc2)NC(=O)[C@@H]2CCCN2C(=O)[C@H](CCCCN)NC(=O)[C@H](CCCNC(=N)N)NC1=O | Ntsr1 | ligand displacement |  |  |  | Ki | > 100000 nM
CCCCCc1cc(O)c2c(c1)OC(C)(CCC=C(C)C)C=C2 (stereo not drawn) | CNR2 | ligand displacement |  | radioligand | cell membranes | Ki | 1740 nM
CNC(=O)c1ccc(-c2cnn3ccc(C(=O)N(C)c4ccc(Cl)c(C(=O)OC)c4)cc23)cc1 | HRH3 | cell-free assay |  |  |  | IC50 | > 30 µM
CC(C)C[C@H](NC(=O)[C@@H](N)C(C)(C)C)C(=O)N[C@@H](CCCNC(=N)N)C(=O)N[C@@H](CCCCN)C(=O)N1CCC[C@H]1C(=O)N[C@@H](Cc1ccc(O)cc1)C(=O)O | Ntsr1 | ligand displacement |  | flow cytometry |  | Ki | > 100000 nM
